The structures appear in SMILES notation. The source made the active and inactive calls. No cut-off for these calls is given here.

Assay [1] has as its system A549. In words: Cytotoxicity against human A549 cells after 48 hrs by MTT assay. The conditions noted are these: A549, 48 h. The format is functional, cell-based. The method in brief:
(§1)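 Human cancer cell lines (A549 lung, MCF-7 breast, DU-145 prostate, HeLa cervical) exposed to compounds for 48 h; 50% inhibitory concentration derived, average of three individual experiments; doxorubicin reference agent.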
(Formazan colour is commonly taken as a measure of viable cells.)

The subject of assay [2] is MCF7. In words: Cytotoxicity against human MCF7 cells after 48 hrs by MTT assay. The class given is functional, cell-based. The conditions noted are these: MCF7, 48 h. The method in brief:
as §1

In assay [3] the test system is DU-145. In words: Cytotoxicity against human DU145 cells after 48 hrs by MTT assay. The conditions noted are these: DU-145, 48 h. The class given is functional, cell-based. The method in brief: as §1
Assay [4] relates to HeLa. In words: Cytotoxicity against human HeLa cells after 48 hrs by MTT assay. The class given is functional, cell-based. The method in brief:
as §1

Assay [5] deals with DNA topoisomerase II (Homo sapiens) (UniProt P11388+Q02880). In words: Interfacial poisoning activity at DNA-topoisomerase 2 (unknown origin) using catenated kDNA as substrate assessed as linear DNA formation at 1 to 100 uM after 30 mins by agarose gel electrophoresis. The format is protein assay. A digest of the protocol:
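Catenated DNA incubated with topo II and compound at 1, 10 and 100 µM; gel products scored for linear DNA (poison type) versus nicked circular/relaxed DNA retained in wells (catalytic inhibitor type); etoposide at 1, 10, 100 µM as control.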

As usually defined, the IC50 is the concentration that inhibits the measured activity by half. Low values mean greater potency, high ones weaker potency. Take `COc1cc(-c2nc(CN)cc3c4ccccc4n(C)c23)cc(OC)c1OC`: the IC50 in assay [1] amounted to 18.2 µM; in assay [2] it was 15.1 µM; in assay [3] it was 14.8 µM; in assay [4], 19.9 µM.
For the compound `C=CCSC(=S)NCc1cc2c([nH]c3ccccc32)c(-c2ccc(C(F)(F)F)cc2)n1`, the 50% inhibitory concentration (IC50) in assay [1] stood at 18.6 µM; in assay [2], 10.9 µM; in assay [3], 7.76 µM; in assay [4], 10.6 µM.
Take `Fc1ccc(-c2nc(CNC(=S)SCc3ccccc3)cc3c2[nH]c2ccccc23)cc1`: the half-maximal inhibitory concentration (IC50) in assay [1] is 39.8 µM; in assay [2], 7.41 µM; in assay [3] it was 3.71 µM; in assay [4] it was 3.81 µM.
For `COc1cc(-c2nc(CNC(=S)SC)cc3c2[nH]c2ccccc23)cc(OC)c1OC`, the half-inhibitory concentration (IC50) in assay [1] was 8.12 µM; in assay [2], 8.91 µM; in assay [3] it was 5.62 µM; in assay [4], 11.3 µM.
Consider `COc1ccc(-c2nc(CN)cc3c2[nH]c2ccccc23)cc1`, for which the half-inhibitory concentration (IC50) in assay [1] came out at 17.8 µM; in assay [2] it was 18.9 µM; in assay [3] it was 17.4 µM; in assay [4] it was 18.6 µM.
With `C=CCSC(=S)NCc1cc2c([nH]c3ccccc32)c(-c2ccc(F)cc2)n1`, the concentration for half-maximal inhibition (IC50) in assay [1] is 16.7 µM; in assay [2], 6.6 µM; in assay [3] it was 3.98 µM; in assay [4], 4.46 µM.
On the same counts, the results for `C=CCSC(=S)NCc1cc2c([nH]c3ccccc32)c(-c2ccc(OC)cc2)n1` are 51.4 µM, 38.8 µM, 46.7 µM and 59.1 µM.
On the same counts, the results for `Cn1c2ccccc2c2cc(CNC(=S)SCc3ccccc3)nc(-c3ccc(F)cc3)c21` are 6.76 µM, 2.75 µM, 4.78 µM and 3.16 µM.
On the same counts, the results for `COc1cc(-c2nc(CN)cc3c2[nH]c2ccccc23)cc(OC)c1OC` are 15.1 µM, 18.6 µM, 18.3 µM and 21.7 µM.
On to `COc1ccc(-c2nc(CNC(=S)SC)cc3c2[nH]c2ccccc23)cc1`, for which the half-maximal inhibitory concentration (IC50) in assay [1] came to 7.94 µM; in assay [2] it was 8.51 µM; in assay [3], 1.14 µM; in assay [4], 7.78 µM.
In the case of `COc1ccc(-c2nc(CNC(=S)SCc3ccccc3)cc3c2[nH]c2ccccc23)cc1`, the IC50 was determined as 17.7 µM in assay [1], 10 µM in assay [2], 13.8 µM in assay [3] and 24.1 µM in assay [4].
For the compound `FC(F)(F)c1ccc(-c2nc(CNC(=S)SCc3ccccc3)cc3c2[nH]c2ccccc23)cc1`, the 50% inhibitory concentration (IC50) in assay [1] was found to be 9.33 µM; in assay [2], 12.3 µM; in assay [3] it was 5.88 µM; in assay [4] it was 3.98 µM.
On the same counts, the results for `C=CCSC(=S)NCc1cc2c3ccccc3n(C)c2c(-c2cc(OC)c(OC)c(OC)c2)n1` are 18.1 µM, 20.6 µM, 19.4 µM and 19.9 µM.
On the same counts, the results for `COc1ccc(-c2nc(CNC(=S)SC)cc3c4ccccc4n(C)c23)cc1` are 5.12 µM, 1.51 µM, 1.41 µM and 2.57 µM.
As for `CSC(=S)NCc1cc2c3ccccc3n(C)c2c(-c2ccc(F)cc2)n1`, the IC50 worked out at 5.62 µM in assay [1], 1.86 µM in assay [2], 1.45 µM in assay [3] and 2.39 µM in assay [4].
For `COc1cccc2c1C(=O)c1c(O)c3c(c(O)c1C2=O)C[C@@](O)(C(=O)CO)C[C@@H]3O[C@H]1C[C@H](N)[C@H](O)[C@H](C)O1` [DOXORUBICIN], the IC50 in assay [1] came to 1.58 µM; in assay [2], 0.96 µM; in assay [3] it was 1.38 µM; in assay [4], 2.63 µM.
On the same counts, the results for `C=CCSC(=S)NCc1cc2c3ccccc3n(C)c2c(-c2ccc(OC)cc2)n1` are 10 µM, 3.2 µM, 2.5 µM and 8.3 µM.
As for `Cn1c2ccccc2c2cc(CN)nc(-c3ccc(C(F)(F)F)cc3)c21`, the IC50 in assay [1] was determined as 19.2 µM; in assay [2], 11.7 µM; in assay [3], 7.76 µM; in assay [4], 15.1 µM.
On the same counts, the results for `CSC(=S)NCc1cc2c([nH]c3ccccc32)c(-c2ccc(C(F)(F)F)cc2)n1` are 16.9 µM, 15.8 µM, 9.54 µM and 12.6 µM.
On the same counts, the results for `COc1cc(-c2nc(CNC(=S)SC)cc3c4ccccc4n(C)c23)cc(OC)c1OC` are 12.5 µM, 15.2 µM, 6.16 µM and 16.9 µM.
Consider `C=CCSC(=S)NCc1cc2c3ccccc3n(C)c2c(-c2ccc(F)cc2)n1`, for which the 50% inhibitory concentration (IC50) was found to be 6.02 µM in assay [1], 3.01 µM in assay [2], 2.88 µM in assay [3] and 2.57 µM in assay [4].
On the same counts, the results for `NCc1cc2c([nH]c3ccccc32)c(-c2ccc(F)cc2)n1` are 21.1 µM, 17.9 µM, 13.8 µM and 22.5 µM.
On the same counts, the results for `C=CCSC(=S)NCc1cc2c3ccccc3n(C)c2c(-c2ccc(C(F)(F)F)cc2)n1` are 4.26 µM, 4.78 µM, 1.99 µM and 4.67 µM.
On the same counts, the results for `COc1ccc(-c2nc(CNC(=S)SCc3ccccc3)cc3c4ccccc4n(C)c23)cc1` are 9.12 µM, 3.36 µM, 6.91 µM and 13.8 µM.
Take `Cn1c2ccccc2c2cc(CN)nc(-c3ccc(F)cc3)c21`: the IC50 was determined as 19.5 µM in assay [1], 16.6 µM in assay [2], 10 µM in assay [3] and 20.5 µM in assay [4].
Regarding `COc1cc([C@@H]2c3cc4c(cc3[C@@H](O[C@@H]3O[C@@H]5CO[C@@H](C)O[C@H]5[C@H](O)[C@H]3O)[C@H]3COC(=O)[C@H]23)OCO4)cc(OC)c1O`, the outcome in assay [5] was Active.
Consider `NCc1cc2c([nH]c3ccccc32)c(-c2ccc(C(F)(F)F)cc2)n1`, for which the IC50 in assay [1] came to 15.8 µM; in assay [2], 12 µM; in assay [3] it was 9.12 µM; in assay [4] it was 15.8 µM.
For the compound `COc1ccc(-c2nc(CN)cc3c4ccccc4n(C)c23)cc1`, the IC50 was found to be 20.1 µM in assay [1], 16.6 µM in assay [2], 12.8 µM in assay [3] and 14.8 µM in assay [4].
As to `C=CCSC(=S)NCc1cc2c([nH]c3ccccc32)c(-c2cc(OC)c(OC)c(OC)c2)n1`, the IC50 in assay [1] amounted to 12.8 µM; in assay [2] it was 15.8 µM; in assay [3], 13.8 µM; in assay [4], 23.2 µM.
On the same counts, the results for `COc1cc(-c2nc(CNC(=S)SCc3ccccc3)cc3c2[nH]c2ccccc23)cc(OC)c1OC` are 27.5 µM, 25.8 µM, 17.3 µM and 14.5 µM.
With `COc1cc(-c2nc(CNC(=S)SCc3ccccc3)cc3c4ccccc4n(C)c23)cc(OC)c1OC`, the 50% inhibitory concentration (IC50) in assay [1] is 14.1 µM; in assay [2] it was 13.9 µM; in assay [3], 10.6 µM; in assay [4] it was 12.3 µM.
Consider `Cn1c2ccccc2c2cc(CNC(=S)SCc3ccccc3)nc(-c3ccc(C(F)(F)F)cc3)c21`, for which the IC50 in assay [1] came out at 5.12 µM; in assay [2], 4.31 µM; in assay [3], 2.08 µM; in assay [4], 4.78 µM.
